# HSP90 inh – blocks HSP90-mediated luciferase refolding in reticulocyte lysate. Rabbit reticulocyte lysate, luciferase refolding luminescence, 3 h. inhibition, % at 5.6 µM. 0.91% of 290,000 active;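 active = inhibition above the screen-wide mean plus 3 SD, computed separately per campaign, cut at about 16% in these data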;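 note: 0% = DMSO wells and 100% = 60 µM geldanamycin wells; inhibitors lower the luminescence because luciferase stays unfolded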
# FLuc inh counter – counter-screen for luciferase assay inhibitors: firefly luciferase inhibition; P08659; ATPLite firefly luciferase biochemical luminescence, 10 min; inhibition, % at 10 µM; 1.5% of 200,000 active;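 active = inhibition above about 50% when tested at 10 µM, limit read from the data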
# Target sequence (P08659 whole entry, looked up): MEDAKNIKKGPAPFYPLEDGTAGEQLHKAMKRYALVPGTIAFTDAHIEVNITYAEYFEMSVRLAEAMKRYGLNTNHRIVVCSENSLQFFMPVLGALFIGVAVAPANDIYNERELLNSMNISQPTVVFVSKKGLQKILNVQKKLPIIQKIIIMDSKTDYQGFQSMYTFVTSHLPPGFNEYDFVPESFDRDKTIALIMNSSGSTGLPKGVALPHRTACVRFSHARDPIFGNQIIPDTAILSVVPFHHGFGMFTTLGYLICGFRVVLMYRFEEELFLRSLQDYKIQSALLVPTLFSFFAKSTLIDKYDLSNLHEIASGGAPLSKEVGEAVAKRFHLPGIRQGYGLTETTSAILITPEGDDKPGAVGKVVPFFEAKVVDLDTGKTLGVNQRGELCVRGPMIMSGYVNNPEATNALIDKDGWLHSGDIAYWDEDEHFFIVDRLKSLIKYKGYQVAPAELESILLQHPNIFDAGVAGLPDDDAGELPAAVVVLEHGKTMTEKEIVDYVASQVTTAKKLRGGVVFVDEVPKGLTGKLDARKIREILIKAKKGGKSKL
# PPC-1+TRAIL kill – PPC-1 cancer cell killing with TRAIL present. PPC-1 cells + TRAIL, ATPLite viability luminescence. cell killing (% activity), % at 4 µM or 5 µM. 0.41% of 220,000 active. AID 1443;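 active = cell killing above 50% in the first pass at 4 µM, then a duplicate retest at 5 µM averaging 50% or more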;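 note: plate controls were cells with TRAIL plus DMSO for no effect and medium-only wells lacking cells for full effect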
# FLuc stim CS – affects firefly luciferase, flagging false hits in luciferase stimulation screens | AID 1027 | activation factor at 10 µM | ATPlite luciferase biochemical, luminescence, 10 min; 0 = ATP-free wells, 1 = DMSO control | 200,000 tested, under 10 active | P08659;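 active = luciferase activation factor, scaled between plate controls, of at least 2 with compound at 10 µM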
#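 Assay system – cell-free luciferase reagent · Medium – PBS-based ATP solution · Dosing – test compounds dosed from 2 mM stocks in 100% DMSO · Timing – 10 min, room temperature · Technique – light output (luminescence) · Measure – luminescence gain marking luciferase activators · Controls – No-ATP low control, compound-free enzyme-plus-ATP high control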
# STAT3 blocker – STAT3 signaling inhibition | U3A cells, IL-6 STAT3-luciferase reporter, luminescence; host cell line lacks STAT1 | inhibition, % at 5.5 µM | 0.89% of 190,000 active;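 active = inhibition above the mean inhibition across all screened compounds plus 3 SD, cut at about 44% in these data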;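 note: 0% = DMSO only wells and 100% = 100 µM nifuroxazide control wells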
# C8 TRAIL sens – caspase-8 TRAIL sensitization. 1% of 360,000 active. AID 624354. NB7+C8 cells + TRAIL, ATPlite viability luminescence. inhibition (viability loss, TRAIL sensitization), % at 10 µM;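 active = compounds causing at least 50% loss of cell viability in the single-dose screen, relative to plate controls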
# The depositor's hits bear a star; / = not tested or not shown. The list is not random: actives were taken first. Their share in the collection is about 2.2%.
SMILES,HSP90 inh,FLuc inh counter,PPC-1+TRAIL kill,FLuc stim CS,STAT3 blocker,C8 TRAIL sens
CN(C)CCN(C)C1CN(C2CCCC2)S(=O)(=O)C1 (configuration not stated),/,/,/,/,/,-10
CCOC(=O)N1CCN(C(=O)c2ccc(Cn3c(=S)[nH]c4ccc(Br)cc4c3=O)cc2)CC1,0,/,/,/,/,53*
CN1CCN(C2=C(NS(=O)(=O)c3cccs3)C(=O)c3ccccc3C2=O)CC1,0,/,-12,/,/,27
C=CC[C@H](CC(=O)OC(C)(C)C)C(=O)OC[C@H]1CCCN1C(=O)[C@H](CC=C)CC(=O)NCCO,/,/,/,/,/,4
CC(C)N1CCc2c(sc(NC(=O)c3ccc([N+](=O)[O-])o3)c2C(N)=O)C1,5,/,/,/,/,52*
COc1ccccc1-c1csc(C(NC(C)=O)c2ccccc2)n1 (configuration not stated),/,/,/,/,/,3
Cc1ccc(C(=O)/C=C/NCc2ccc(F)cc2)cc1,2,2,6,1,3,-9
COc1cccc(Nc2nc(-c3sc(NC(=O)c4ccco4)nc3C)cs2)c1,14,-3,14,1,10,4
COc1ccc(C2C(C(=O)N3CCOCC3)c3ccccc3C(=O)N2c2ccc(OC)cc2)cc1 (configuration not stated),3,-1,7,1,5,2
O=C1N=C(N2CCN(c3ccccc3)CC2)S/C1=C\c1ccco1,4,61*,29,0.4,0,1
COc1ccc(N(CC(=O)NCc2ccco2)C(=O)CCC(=O)Nc2ccccn2)cc1,4,/,/,/,/,-11
Cn1c2c(c(=O)n(C)c1=O)C(C(F)(F)F)(C(F)(F)F)N=C(c1ccc(Cl)cc1)N2,1,0,39,1,89*,51*
Cc1ccc(NC(=O)C(=O)NCc2ccc(/C=N/NC(=O)c3c(C)nc4ccccn34)o2)cc1,-1,73*,24,0.3,-2,37
CNC(=O)CSc1nc2cccnc2n1-c1ccc(F)cc1,0,/,/,/,/,-8
COc1cccc(NC(=O)CN(C)C(=O)C(CCSC)NC(=O)c2ccco2)c1 (configuration not stated),/,/,/,/,/,8
N#Cc1ccccc1OCCN1C(=O)c2ccccc2C1=O,-6,-2,16,1,0,-7
CC1(C)N=C(N)N=C(N)N1c1cccc(C#N)c1,/,/,/,/,/,82*
Cc1nn(-c2ccccc2)c(/N=C/c2ccc(O)cc2)c1-c1ccccc1,1,1,40,1,-5,53*
NC(=O)c1sc2nc3c(cc2c1N)CCC3,-5,23,4,0.8,26,18
O=C(Nc1ccc2c(c1)CCC2)c1ccc(F)cc1,16,70*,35,0.3,32,52*
O=C(Cc1cccs1)NNC(=O)c1ccc(F)cc1,5,-7,-7,1.1,8,19
CC(/C=N/NC(=O)c1cccs1)=C\c1ccccc1,1,76*,21,0.2,32,58*
COc1ccc(C(C(=O)NC2CCCC2)N(C(=O)c2snc(-c3ccc(F)cc3)c2N)c2ccc(F)cc2)cc1 (configuration not stated),0,-6,7,1.1,1,51*
COc1cc(N(C)C)ccc1C=c1c2ccccc2n2c1cc(-c1ccccc1)[n+]2C,/,/,/,/,/,54*
COC(=O)c1sc2nc(-c3ccco3)ccc2c1N,1,84*,14,0.2,26,57*
SMILES,HSP90 inh,FLuc inh counter,PPC-1+TRAIL kill,FLuc stim CS,STAT3 blocker,C8 TRAIL sens
Cc1ccc(-n2nc3ccc(NC(=O)C(C)C)cc3n2)cc1,2,28,-8,0.7,22,7
Cc1cc(O)ccc1Nc1nc(-c2cccs2)cs1,7,78*,4,0.2,12,2
O=S(=O)(Nc1ccc(Cl)cn1)c1ccc2c(c1)OCCO2,/,/,/,/,/,-12
COC(=O)c1ccc(OC(=O)c2ccco2)cc1,2,7,2,0.9,12,-10
CC(C)N(C(=O)CSc1nnc(Cn2nnc3ccccc32)n1C)C(C)C,-5,-2,3,1,1,-2
Nc1c(Cl)ncnc1N/N=C/c1ccc2ccccc2n1,-2,72*,62*,0.3,-14,43
CCOc1cc(/C=N/Nc2nnc(C)n2N)ccc1O,2,/,/,/,/,-3
COc1ccc(-c2nc(SCC(=O)N(CC(C)C)c3c(N)n(Cc4ccccc4)c(=O)[nH]c3=O)n[nH]2)cc1,/,/,/,/,/,51*
C[C@H](NC(=O)c1ncn2c1C(=O)NC[C@H]2C)C(=O)OC(C)(C)C,/,/,/,/,/,-6
O=C(Nc1nccs1)c1ccc(-c2ccc(F)cc2)o1,2,78*,49,0.2,19,54*
O=C(Nc1cccnc1)c1ccc(-c2cc(Cl)ccc2Cl)o1,1,6,3,0.9,18,-5
O=C1C(=O)c2c(ccc3ccccc23)-c2ccccc21,/,/,/,/,/,67*
CC(=O)Nc1ccc2nc(-c3ccccn3)[nH]c2c1,2,51*,35,0.5,1,33
COc1cc(OC)cc(-c2cc3nc(C)c(CCC(=O)O)c(C)n3n2)c1,25*,-6,-8,1.1,88*,4
CNC(=O)COc1coc(CN2CCN(c3ccccc3OC)CC2)cc1=O,-1,/,/,/,/,-18
O=C(Nc1ccc2nc3ccccc3nc2c1)c1ccccc1,0,66*,11,0.3,26,57*
C/C(=N\NC(=O)c1nnn(-c2nonc2N)c1C(C)C)c1ccc2ccccc2c1,0,/,/,/,/,5
Cc1nn(C(=O)Cn2cc([N+](=O)[O-])cn2)c(C)c1Cl,0,-5,18,1.1,4,-5
CCOc1cccc2sc(NN)nc12,-1,0,2,1,-4,5
O=C(Nc1ccc(Cl)c([N+](=O)[O-])c1)c1ccc(NCCCN2CCOCC2)c([N+](=O)[O-])c1,-1,-11,12,1.1,8,56*
CC(c1ccco1)N(C(=O)c1ccccc1F)c1ccccn1 (configuration not stated),2,-10,3,1.1,8,-1
COc1ccc(C(=O)NC(Nc2ccc(C)cc2)C(Cl)(Cl)Cl)cc1 (configuration not stated),6,-3,-8,1,32,16
Cc1cc(C)nc(NC(N)=NCCc2ccccc2)n1,/,/,/,/,/,18
CCc1nc(N)nc(N)c1-c1ccc(Cl)c(N=[N+]=[N-])c1,/,/,/,/,/,83*
Cc1sc2nc(C)n(/N=C/c3ccc(O)cc3)c(=O)c2c1C,2,-4,-6,1,12,50*
O=C1c2ccccc2NC(c2ccc(O)cc2)N1/N=C/c1ccc(O)cc1 (configuration not stated),6,7,26,0.9,-18,9
O=C1CSC(c2ccc(Cl)cc2)N1Nc1nc(N2CCOCC2)nc(N2CCOCC2)n1 (configuration not stated),-2,-10,12,1.1,-7,-3
O=[N+]([O-])c1cc(S(=O)(=O)N2CCCCCC2)ccc1F,3,-4,31,1,20,75*
O=C(N/N=C\c1ccc(CNS(=O)(=O)c2ccc(Cl)cc2)o1)C(=O)Nc1ccc(Oc2ccccc2)cc1,2,-7,1,1.1,-6,54*
O=C(Nc1ccc(N2CCN(C(=O)c3cccs3)CC2)cc1)c1ccc([N+](=O)[O-])o1,-3,/,/,/,/,94*
